In assay [1] the target is T1, CREB-binding protein (Homo sapiens, UniProt Q92793). In words: Residual binding of human CBP expressed in Escherichia coli to histone H4 tetraacetylated peptide at 0.5 mM by Alphascreen assay relative to control. (In general: Bead proximity is the source of the signal in Alpha formats.)
Target sequence in this assay (Q92793 2-2442 limits assumed): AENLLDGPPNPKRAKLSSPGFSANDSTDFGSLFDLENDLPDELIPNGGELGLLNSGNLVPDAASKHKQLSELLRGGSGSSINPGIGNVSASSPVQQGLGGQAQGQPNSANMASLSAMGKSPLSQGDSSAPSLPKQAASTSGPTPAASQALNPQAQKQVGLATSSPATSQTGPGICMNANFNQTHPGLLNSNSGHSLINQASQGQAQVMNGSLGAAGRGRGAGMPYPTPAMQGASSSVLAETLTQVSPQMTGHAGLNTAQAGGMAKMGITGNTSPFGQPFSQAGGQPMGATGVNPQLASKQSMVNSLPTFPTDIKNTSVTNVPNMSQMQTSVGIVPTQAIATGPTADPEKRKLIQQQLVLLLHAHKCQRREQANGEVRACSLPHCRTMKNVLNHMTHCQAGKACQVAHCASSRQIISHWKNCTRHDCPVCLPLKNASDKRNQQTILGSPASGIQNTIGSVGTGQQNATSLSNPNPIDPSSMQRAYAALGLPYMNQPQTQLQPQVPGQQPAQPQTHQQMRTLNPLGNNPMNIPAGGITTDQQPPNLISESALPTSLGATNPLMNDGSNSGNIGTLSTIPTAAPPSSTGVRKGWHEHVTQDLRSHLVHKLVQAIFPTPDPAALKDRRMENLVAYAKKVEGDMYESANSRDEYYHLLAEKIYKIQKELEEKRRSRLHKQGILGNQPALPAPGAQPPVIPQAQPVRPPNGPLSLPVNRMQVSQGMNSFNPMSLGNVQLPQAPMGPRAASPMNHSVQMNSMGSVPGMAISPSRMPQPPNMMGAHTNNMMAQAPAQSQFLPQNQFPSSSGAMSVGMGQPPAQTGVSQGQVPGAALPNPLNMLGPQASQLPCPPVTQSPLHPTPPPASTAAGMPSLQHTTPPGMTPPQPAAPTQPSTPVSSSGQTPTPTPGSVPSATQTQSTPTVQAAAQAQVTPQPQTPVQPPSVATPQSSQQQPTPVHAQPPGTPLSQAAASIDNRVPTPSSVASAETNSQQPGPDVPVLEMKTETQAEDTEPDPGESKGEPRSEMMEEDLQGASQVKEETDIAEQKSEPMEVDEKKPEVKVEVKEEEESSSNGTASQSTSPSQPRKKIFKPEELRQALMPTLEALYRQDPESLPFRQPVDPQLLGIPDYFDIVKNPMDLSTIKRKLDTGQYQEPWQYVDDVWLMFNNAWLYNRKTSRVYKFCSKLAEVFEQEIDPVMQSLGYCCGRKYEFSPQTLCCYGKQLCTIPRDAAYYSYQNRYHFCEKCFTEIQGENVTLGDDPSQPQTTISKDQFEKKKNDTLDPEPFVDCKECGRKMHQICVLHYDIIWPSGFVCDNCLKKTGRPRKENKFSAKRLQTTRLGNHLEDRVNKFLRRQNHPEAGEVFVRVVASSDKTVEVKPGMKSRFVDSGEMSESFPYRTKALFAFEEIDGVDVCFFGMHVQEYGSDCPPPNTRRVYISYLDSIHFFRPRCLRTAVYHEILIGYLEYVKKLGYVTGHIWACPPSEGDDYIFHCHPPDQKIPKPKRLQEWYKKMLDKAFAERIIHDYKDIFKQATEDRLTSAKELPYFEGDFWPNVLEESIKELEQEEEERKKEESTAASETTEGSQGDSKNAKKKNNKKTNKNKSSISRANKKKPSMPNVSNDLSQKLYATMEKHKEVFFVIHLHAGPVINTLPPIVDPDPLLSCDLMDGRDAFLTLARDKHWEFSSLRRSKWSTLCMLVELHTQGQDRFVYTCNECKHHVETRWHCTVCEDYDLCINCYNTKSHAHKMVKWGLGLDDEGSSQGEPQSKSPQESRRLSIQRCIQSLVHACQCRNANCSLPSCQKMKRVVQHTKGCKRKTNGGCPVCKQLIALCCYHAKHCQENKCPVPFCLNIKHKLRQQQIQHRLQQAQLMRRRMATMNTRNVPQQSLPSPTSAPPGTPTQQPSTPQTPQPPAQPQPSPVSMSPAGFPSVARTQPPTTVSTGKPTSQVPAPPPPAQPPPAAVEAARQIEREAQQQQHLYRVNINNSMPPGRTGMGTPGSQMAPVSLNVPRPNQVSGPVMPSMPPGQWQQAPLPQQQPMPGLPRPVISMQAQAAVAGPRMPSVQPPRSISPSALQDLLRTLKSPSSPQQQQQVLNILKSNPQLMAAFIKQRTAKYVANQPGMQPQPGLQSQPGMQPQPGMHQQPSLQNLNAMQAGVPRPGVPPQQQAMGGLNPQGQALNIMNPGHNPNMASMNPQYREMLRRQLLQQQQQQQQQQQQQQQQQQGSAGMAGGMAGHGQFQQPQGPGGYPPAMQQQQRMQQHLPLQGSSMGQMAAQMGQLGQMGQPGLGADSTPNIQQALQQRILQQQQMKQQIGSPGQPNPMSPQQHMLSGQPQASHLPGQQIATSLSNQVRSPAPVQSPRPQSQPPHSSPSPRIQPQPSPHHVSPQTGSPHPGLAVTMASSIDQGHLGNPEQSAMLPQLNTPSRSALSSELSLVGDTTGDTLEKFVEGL
Assay [2] addresses Histone acetyltransferase p300 (Homo sapiens) (UniProt Q09472). In words: Binding affinity to EP300 (unknown origin) assessed as change in melting temperature at 1 mM by differential scanning fluorimetric method. In short, it runs like this:
(§1)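 Differential scanning fluorimetry with bromodomain at 2 μM and ligand at 1 mM. The reported shift in melting temperature is the median of at least nine measurements for each ligand/bromodomain pair.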
Background: Differential scanning fluorimetry follows unfolding on heating by fluorescence.

Assay [3] deals with T1, CREB-binding protein. In words: Binding affinity to CBP (unknown origin) assessed as change in melting temperature at 1 mM by differential scanning fluorimetric method. Put shortly: as §1
Target sequence in this assay (Q92793 2-2442 limits assumed): as above
For assay [4], the target named is T1, CREB-binding protein. In words: Binding affinity to partial length human DNA-tagged CBP (R1081 to G1197 residues) expressed in bacterial expression system by qPCR analysis. Put shortly: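 Competition-binding assay using DNA-tagged CBP bromodomain against an undisclosed proprietary ligand, with quantitative PCR read-out. KD was obtained by curve fitting of 12-point dose responses run in duplicate.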

The target of assay [5] is T1, CREB-binding protein. In words: Inhibition of histone H4 tetraacetylated peptide binding to human CBP by Alphascreen assay. In short, it runs like this:
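AlphaScreen competition with a tetra-acetylated 21-mer histone H4 peptide as the competitor for the CBP bromodomain. IC50 was obtained by curve fitting of 10-point dose responses.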

This note sets out measurements from ChEMBL document CHEMBL4028826, “Virtual screen to NMR (VS2NMR): Discovery of fragment hits for the CBP bromodomain” (Bioorg Med Chem Lett, 2017).

Structures are written as SMILES.

Chain of Histone acetyltransferase p300 (Homo sapiens) (Q09472 whole entry): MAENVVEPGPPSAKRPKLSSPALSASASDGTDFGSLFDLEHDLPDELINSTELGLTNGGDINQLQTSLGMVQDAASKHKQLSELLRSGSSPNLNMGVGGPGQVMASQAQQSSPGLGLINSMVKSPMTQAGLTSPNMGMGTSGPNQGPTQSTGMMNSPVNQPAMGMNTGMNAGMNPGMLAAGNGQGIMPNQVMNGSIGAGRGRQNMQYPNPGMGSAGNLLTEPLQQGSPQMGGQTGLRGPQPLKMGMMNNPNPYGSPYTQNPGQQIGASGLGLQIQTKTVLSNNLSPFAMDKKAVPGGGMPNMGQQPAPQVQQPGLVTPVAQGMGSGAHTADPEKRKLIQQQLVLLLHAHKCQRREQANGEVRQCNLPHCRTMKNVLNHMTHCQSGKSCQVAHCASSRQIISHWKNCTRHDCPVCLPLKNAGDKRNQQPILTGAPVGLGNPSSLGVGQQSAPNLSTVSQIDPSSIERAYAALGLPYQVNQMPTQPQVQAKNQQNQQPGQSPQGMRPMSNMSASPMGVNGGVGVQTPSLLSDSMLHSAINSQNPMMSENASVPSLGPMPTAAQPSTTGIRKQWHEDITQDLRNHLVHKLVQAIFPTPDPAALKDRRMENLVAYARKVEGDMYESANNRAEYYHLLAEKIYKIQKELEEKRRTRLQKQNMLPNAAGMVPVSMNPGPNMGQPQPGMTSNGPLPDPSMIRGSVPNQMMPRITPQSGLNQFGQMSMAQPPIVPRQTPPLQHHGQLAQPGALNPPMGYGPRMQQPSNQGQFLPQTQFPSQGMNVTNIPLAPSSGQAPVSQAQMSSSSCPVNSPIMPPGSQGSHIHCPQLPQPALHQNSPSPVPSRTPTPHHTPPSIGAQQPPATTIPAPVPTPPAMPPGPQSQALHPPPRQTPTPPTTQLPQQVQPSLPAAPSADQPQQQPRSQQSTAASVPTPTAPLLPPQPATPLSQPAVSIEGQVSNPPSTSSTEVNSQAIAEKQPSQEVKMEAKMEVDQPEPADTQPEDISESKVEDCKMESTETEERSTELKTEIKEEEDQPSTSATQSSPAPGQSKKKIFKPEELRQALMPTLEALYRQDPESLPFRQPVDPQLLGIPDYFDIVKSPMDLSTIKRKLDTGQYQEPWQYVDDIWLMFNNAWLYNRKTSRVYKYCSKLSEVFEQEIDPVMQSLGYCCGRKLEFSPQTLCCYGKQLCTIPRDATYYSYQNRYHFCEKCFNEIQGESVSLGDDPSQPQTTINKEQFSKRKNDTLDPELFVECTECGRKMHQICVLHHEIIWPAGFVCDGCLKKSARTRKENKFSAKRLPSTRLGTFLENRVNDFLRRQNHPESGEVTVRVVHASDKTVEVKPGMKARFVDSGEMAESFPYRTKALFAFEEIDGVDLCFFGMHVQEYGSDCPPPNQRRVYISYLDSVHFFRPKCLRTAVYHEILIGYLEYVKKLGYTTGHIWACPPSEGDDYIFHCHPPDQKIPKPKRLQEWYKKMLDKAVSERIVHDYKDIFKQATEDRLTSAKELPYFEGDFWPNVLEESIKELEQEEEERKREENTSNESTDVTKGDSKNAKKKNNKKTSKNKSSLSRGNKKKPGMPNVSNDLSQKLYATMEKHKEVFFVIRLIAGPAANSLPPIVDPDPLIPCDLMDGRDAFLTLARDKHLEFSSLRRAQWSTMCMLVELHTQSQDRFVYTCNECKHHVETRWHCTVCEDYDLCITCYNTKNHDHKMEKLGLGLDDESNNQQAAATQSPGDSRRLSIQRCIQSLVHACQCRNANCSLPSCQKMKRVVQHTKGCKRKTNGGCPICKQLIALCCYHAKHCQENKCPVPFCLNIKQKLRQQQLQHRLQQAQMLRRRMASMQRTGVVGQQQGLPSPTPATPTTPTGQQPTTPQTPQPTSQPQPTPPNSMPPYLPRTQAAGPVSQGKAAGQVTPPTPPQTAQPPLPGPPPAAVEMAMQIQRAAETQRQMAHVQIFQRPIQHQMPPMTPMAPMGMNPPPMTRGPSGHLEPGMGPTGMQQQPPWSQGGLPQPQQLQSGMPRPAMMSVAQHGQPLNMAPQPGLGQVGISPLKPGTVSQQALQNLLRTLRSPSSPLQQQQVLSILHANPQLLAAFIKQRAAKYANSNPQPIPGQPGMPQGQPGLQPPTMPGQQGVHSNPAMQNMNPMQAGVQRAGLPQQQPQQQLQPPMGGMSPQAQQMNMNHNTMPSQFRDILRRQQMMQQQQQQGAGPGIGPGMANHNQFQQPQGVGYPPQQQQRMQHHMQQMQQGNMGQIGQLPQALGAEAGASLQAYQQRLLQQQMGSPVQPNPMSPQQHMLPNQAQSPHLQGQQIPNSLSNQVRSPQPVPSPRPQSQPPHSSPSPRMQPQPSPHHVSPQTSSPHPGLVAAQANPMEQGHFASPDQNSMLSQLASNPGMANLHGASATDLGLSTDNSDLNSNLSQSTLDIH

Broadly, the residual activity is the signal under treatment as a percentage of the control signal. Turning to `O=c1[nH]c(=O)n([C@H]2C[C@H](O)[C@H](CO)O2)cc1F`, the residual activity on CREB-binding protein [1] was determined as 98%.
Still for that read-out and setting: with `CNC(=O)c1ccc(C(F)(F)F)nc1` the figure was 96%; with `CC(=O)c1ccc(CC#N)s1`, 56%.
For orientation: ΔTm means the shift of the melting midpoint relative to a reference. With `CC(=O)c1cn(C)c2ccccc12`, at CREB-binding protein [1], the residual activity was 31%. Besides, the ΔTm in assay [2] came out at 2.6 °C; on CREB-binding protein [3], 2.9 °C.
Regarding `Cc1nnc2ccc(N3CCOCC3)nn12`, the residual activity on CREB-binding protein [1] came to 102%.
Take `CS(=O)(=O)NCc1ccc2c(c1)OCO2`: the residual activity at CREB-binding protein [1] turned out to be 100%.
As for `CC(=O)Nc1ccc(SCC#N)cc1`, the residual activity at CREB-binding protein [1] came out at 74%.
Broadly, the Kd is a measure of binding affinity in units of concentration. Higher therefore signals a looser complex. The term IC50 denotes the point on the concentration scale where inhibition reaches its midpoint. The low end stands for greater potency, the high end for weaker potency. With `CNC(=O)c1cc(Br)c[nH]1`, on CREB-binding protein [4], the Kd was 4 µM. The residual activity at CREB-binding protein [1] is 0.1%. Further, the figures for the ΔTm (in assay [2]; on CREB-binding protein [3]) were 7 °C and 7.3 °C, respectively. The IC50 on CREB-binding protein [5] was 40 µM.
`Cc1nnsc1Sc1ccccn1`: the residual activity on CREB-binding protein [1] was determined as 92%.
Same read-out and setting: with `CCc1nnc2cccc(Cl)n12` the figure was 85%.
Still for that read-out and setting: then `O=C(O)[C@@H]1CS[C@H](c2ccc(F)cc2)N1`, with 94%.
In turn, `COC(=O)c1ccc2[nH]c(=O)oc2c1` yielded a Kd on CREB-binding protein [4] of 85 µM. Besides, the residual activity at CREB-binding protein [1] is 34%. The ΔTm in assay [2] is 1.4 °C; at CREB-binding protein [3], 2.3 °C. At CREB-binding protein [5], this molecule returned an IC50 of 455 µM.
Turning to `COc1cc(C(C)=O)ccc1N`, on CREB-binding protein [1], the residual activity came to 37%. Further, the ΔTm in assay [2] was 2.6 °C; on CREB-binding protein [3], 2.4 °C.
As to `COC(=O)c1ccc(C(C)=O)cc1`, the residual activity on CREB-binding protein [1] was 92%.
The same measure, in the same setting: then `CC(=O)c1ccc(O)c2[nH]c(=O)ccc12`, with 93%; and `COC(=O)N1CCC(C(=O)O)CC1`, with 56%.
Consider `Cc1nc2ccc(NS(C)(=O)=O)cc2o1`, for which the residual activity on CREB-binding protein [1] came to 92%.
Consider `CCn1cnc2ccc(C(=O)OC)cc21`, for which, on CREB-binding protein [1], the residual activity stood at 79%.
The same measure, in the same setting: with `Cn1ncc2c1CCCC2=O` the figure was 100%.
Turning to `COc1ccc(-c2c[nH]nc2N)cc1OC`, the residual activity on CREB-binding protein [1] came to 48%. The ΔTm was -1.3 °C in assay [2] and -0.1 °C at CREB-binding protein [3].
